This note sets out measurements from ChEMBL document CHEMBL4680229, “Design, synthesis and bioactivity study of N-salicyloyl tryptamine derivatives as multifunctional agents for the treatment of neuroinflammation” (Eur J Med Chem, 2020).

Data set [1] is described as follows: Toxicity in Kunming mouse assessed as changes in liver at 1000 mg/kg, po after 14 days. It is filed as organism-based. To be noted: in vivo, 336 h, time 14 day. A digest of the protocol:
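Mice, five male and five female, given a single oral dose of 1000 mg/kg and observed for behaviour for 14 days. Heart, liver, kidney and stomach then examined grossly and after H&E staining, compared with vehicle controls.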

The species entered for another data set is Homo sapiens. The data set can be described thus: Selectivity index, ratio of IC50 for inhibition of human COX1 to IC50 for inhibition of human COX2.
In data set [2] the test system is BV-2. As to the kind of experiment: Antiinflammatory activity against LPS-induced mouse BV-2 cells assessed as decrease in iba-1 protein expression at 20 uM after 24 hrs by DAPI staining based confocal laser microscopic method. It is filed as functional, cell-based. A digest of the protocol:
(§1)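 Cells on glass slides with compound at 20 μM final for 24 h: C6 with LPS 10 μg/mL stained for GFAP, BV2 with LPS 1 μg/mL stained for Iba-1. Fixed in 4% paraformaldehyde, blocked in 1% BSA/0.3% Triton X-100, primary antibody 1:100 overnight at 4 °C, secondary 1:200, DAPI mount, confocal imaging. Intensity given as % of LPS group, n = 3.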

In data set [3] the test system is C6. The data set can be described thus: Antiinflammatory activity against LPS-induced rat C6 cells assessed as decrease in INOS protein expression at 40 uM after 24 hrs by Western blot analysis relative to control. It is filed as functional. Further details: scale not given: the % may be the effect or the level left. A digest of the protocol: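 C6 cells; LPS 10 μg/mL plus compound at 10, 20 or 40 μM for 24 h. Lysates with RIPA/PMSF, 30 μg protein on 8% SDS-PAGE, iNOS immunoblot and densitometry; at least three independent experiments.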

A short description of data set [4]: Cmax in Sprague-Dawley rat at 50 mg/kg, ip up to 24 hrs by LC-MS analysis. The note with it: in vivo. It is filed as ADME, organism-based. Further details: route intraperitoneal, dose 50 mg/kg, time <=24. The procedure, abridged: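 Male Sprague-Dawley rats, six per group, single 50 mg/kg intraperitoneal dose; parameters derived by non-compartmental analysis using the linear trapezoidal method; mean ± SD, n = 6.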

Data set [5] in a line: Toxicity in po dose Kunming mouse after 14 days. Type of data set: organism-based. To be noted: in vivo, time 14 day. A digest of the protocol: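 Acute toxicity followed OECD guidelines in ten mice (five male, five female). A single oral dose of 1000 mg/kg was given, with a vehicle control group. Behaviour was observed over 14 days. Mice were then sacrificed for gross and H&E histological examination of heart, liver, kidney and stomach.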

Data set [6] relates to C6. As to the kind of experiment: Antiinflammatory activity against LPS-induced rat C6 cells assessed as decrease in GFAP protein expression at 20 uM after 24 hrs by DAPI staining based confocal laser microscopic method. Type of data set: functional, cell-based. A digest of the protocol: as §1
A short description of data set [7]: Antioxidant activity assessed as DPPH radical scavenging activity incubated for 30 mins. It is filed as functional. The procedure, abridged: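 Compound in ethanol at 2.5–40 μM final, mixed 1:1 with 700 μmol/L ethanolic DPPH; 30 min in the dark at room temperature, absorbance at 515 nm. Serotonin used as standard; EC50 from three independent experiments.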
On the technique in general: The DPPH test is a chemical assay of radical scavenging.

The test system of data set [8] is BV-2. The data set can be described thus: Antiinflammatory activity against LPS-induced mouse BV-2 cells assessed as decrease in INOS protein expression at 40 uM after 24 hrs by Western blot analysis relative to control. Type of data set: functional. A digest of the protocol:
(§2)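 BV2 cells in DMEM with 10% FBS; LPS 1 μg/mL plus compound at 10, 20 or 40 μM final for 24 h. Lysates in RIPA with 1 mM PMSF; 30 μg protein on 8% SDS-PAGE and blotted for iNOS and COX-2, GAPDH as reference; ECL detection and densitometry; at least three independent experiments.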
A general note: Immunoblotting shows a protein as a band on a membrane.

Data set [9] deals with C6. As to the kind of experiment: Inhibition of LPS-induced NO production in rat C6 cells incubated for 24 hrs by Griess reagent based assay. It is filed as functional, cell-based. The note with it: C6, 24 h. A digest of the protocol: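 C6 cells at 5×10^5 cells/mL, LPS 10 μg/mL plus compound at 2.5–40 μM final for 24 h. Nitrite measured with Griess reagent at 540 nm against a NaNO2 standard; IC50 from three repeats.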
For orientation: The Griess reaction detects nitrite, a stable product of nitric oxide.

Data set [10] concerns BV-2. The data set can be described thus: Antiinflammatory activity against LPS-induced mouse BV-2 cells assessed as decrease in COX2 protein expression at 40 uM after 24 hrs by Western blot analysis. It is filed as functional, cell-based. The procedure, abridged:
as §2

For data set [11], the system named is BV-2. The data set can be described thus: Antiinflammatory activity against LPS-induced mouse BV-2 cells assessed as decrease in COX2 protein expression after 24 hrs by Western blot analysis. It is filed as functional, cell-based. To be noted: BV-2, 24 h. The procedure, abridged:
as §2

Data set [12] concerns Mus musculus. The data set can be described thus: Antiinflammatory activity against LPS-induced hippocampal neuroinflammatory Kunming mouse model assessed as reduction in iba-1 level in hippocampus at 50 mg/kg, ip administered bid for 6 days by DAPI staining based microscopic method. It is filed as functional, organism-based. The note with it: time 6.0 day.
Data set [13] deals with Mus musculus. The data set can be described thus: Antiinflammatory activity against LPS-induced hippocampal neuroinflammatory Kunming mouse model assessed as reduction in iba-1 level in hippocampus at 50 mg/kg, ip administered bid for 6 days by Western blot analysis. It is filed as functional, organism-based. The note with it: time 6.0 day.
Data set [14] has as its system BV-2. As to the kind of experiment: Inhibition of LPS-induced TNFalpha production in mouse BV-2 cells after 24 hrs by ELISA. It is filed as functional, cell-based. To be noted: dose 10-40 µM. The procedure, abridged:
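BV2 cells at 5×10^5 cells/mL stimulated with LPS 1 μg/mL; compound at 10, 20 or 40 μM final for 24 h, DMSO in blanks. Supernatant TNF-α and IL-10 measured by sandwich ELISA and PGE2 by competitive ELISA, OD at 450 nm; at least three independent experiments.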

Activity calls are given as the source filed them. The calls are words filed in the database; no cut-off is given here.

As for `O=C(NCCc1c[nH]c2ccc(O)cc12)c1ccccc1Nc1ccccc1`, the Activity entry in [1] is recorded as “Non-Toxic”; in the data set on C6 [3], 95%. In the data set filed under Homo sapiens, the Ratio IC50 was 0.76. The outcome in the data set on BV-2 [2], with C6 [6] and in the data set with BV-2 [10] was Active. In data set [4], this compound gave a Cmax of 6080 ng/mL. In data set [5], this compound showed an LD50 at 336 h above 1000 mg/kg. In addition, the EC50 in data set [7] was found to be 3.82 µM. In the data set on BV-2 [8], the outcome was inactive. In the data set on C6 [9], this compound displayed an IC50 of 6.73 µM.

Turning to `Cc1ccc(C(=O)NCCc2c[nH]c3ccccc23)c(O)c1`, the Activity entry in data set [1] is on record as “Non-Toxic”; in the data set with C6 [3], 29%; with BV-2 [8], 100%. Further, the Ratio IC50 in the data set filed under Homo sapiens came to 3.95. The result in the data set on BV-2 [2], with C6 [6], in the data set on Mus musculus [12] and in the data set with Mus musculus [13] was Active. This compound also gave a Cmax in data set [4] of 2100 ng/mL. Besides, the LD50 at 336 h in [5] was above 1000 mg/kg. In data set [7], the EC50 came to 25.2 µM. For the same compound, the IC50 with BV-2 [11] is above 40 µM; with C6 [9], 7.48 µM. Moreover, in the data set with BV-2 [10], the result was inactive. Further, the inhibition entry in the data set on BV-2 [14] was “Dose-dependent effect”.

A word on the Cmax: it is the highest concentration seen after dosing. The term LD50 denotes the dose expected to kill half of the subjects tested. For orientation: EC50 means the concentration needed to bring the measured effect to its halfway point. As a reminder, the IC50 is the concentration that inhibits the measured activity by half.
